{"source": "paper PMC4715857", "about": "(Osteoporosis International, 2015)", "key": {"[1]": {"conditions": "100 mg sustained-release tablet (SRT), morning, repeat administration ref 7, 8; cited from earlier work"}, "serum CTX-I [2]": {"tested_on": "serum CTX-I", "assay": "Serum CTX-I bone resorption marker", "type": "in vivo, healthy postmenopausal women", "conditions": "for time over which >60% suppression of CTX-I was sustained: 150-mg SRT for 5 days", "in_short": "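Serum CTX-I was measured by CrossLaps ELISA. Baseline profile on day −1 via cannula at set clock times over 24 h, ending just before the first dose (08:00 morning, 20:00 evening period). Results expressed as % change from clock-time-matched baseline; 24-h AUE compared morning vs evening by ANCOVA, with post-hoc repeated-measures analysis.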"}, "urinary CTX-I [3]": {"tested_on": "urinary CTX-I", "assay": "Urinary CTX-I/creatinine bone resorption marker", "type": "in vivo, healthy postmenopausal women", "conditions": "150 mg SRT once daily 5 days", "in_short": "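Urinary CTX-I was measured by Urine CrossLaps ELISA and normalized to creatinine. Baseline urine was taken on day −1, and postdose urine on days 1 and 5, with collection at 08:00 (morning dosing) or 20:00 (evening dosing). Dosing was 150 mg sustained-release tablet once daily for 5 days, fed. Results expressed as % change from time-matched baseline; 24-h AUE compared by ANCOVA, with post-hoc repeated-measures analysis.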"}, "[4]": {"tested_on": "bone mineral density (BMD)", "conditions": "postmenopausal women with osteoporosis, 24 months of therapy ref 6; cited from earlier work"}, "bone strength": {"tested_on": "bone strength", "conditions": "ovariectomized rats ref 5; cited from earlier work"}, "serum CTX-I [5]": {"tested_on": "serum CTX-I", "conditions": "cited from earlier work; for serum CTX reduction: postmenopausal women"}, "[6]": {"assay": "Safety assessments / adverse events", "type": "in vivo, healthy postmenopausal women", "conditions": "150 mg once daily for 5 days per period", "in_short": "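Each crossover period (5 days' dosing) included clinical laboratory tests, vital signs, 12-lead ECG and physical examination on admission and at follow-up. Vital signs were also taken at baseline, on all treatment days and at discharge. Adverse events were coded with MedDRA version 14.1. Fourteen subjects were in the safety analysis, and data were summarized in SAS.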"}, "[7]": {"assay": "Plasma ONO-5334 pharmacokinetics", "type": "in vivo, healthy postmenopausal women", "conditions": "day 5, 150 mg SRT, morning regimen", "in_short": "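Oral sustained-release tablet, 150 mg once daily for 5 days per period, fed. Randomized crossover with ≥10-day washout. Blood taken via IV cannula over 12 h on day 1 and 24 h on day 5, hourly 1–6 h postdose. Plasma solid-phase extracted and assayed by validated LC-MS/MS (LLOQ 0.02 ng/mL). Cmax, Tmax and AUC24h derived noncompartmentally; day-5 morning/evening geometric mean ratios with 90% CI by ANOVA; Tmax by Wilcoxon signed rank test.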"}, "urinary CTX-I [8]": {"tested_on": "urinary CTX-I", "conditions": "12 weeks of treatment, healthy postmenopausal women ref 30; cited from earlier work"}, "bone resorption markers": {"tested_on": "bone resorption markers", "conditions": "premenopausal women ref 14, cited from earlier work"}, "serum CTX-I [9]": {"tested_on": "serum CTX-I", "conditions": "oral calcitonin, healthy postmenopausal women ref 15; cited from earlier work"}}, "note": "Like-named read-outs stand apart in the source and are kept apart here."}
{"molecule": "C[C@@H]1CS/C(=N\\NC(=O)C(=O)[C@@H](NC(=O)C2CCCCCC2)C2CCOCC2)N1C", "note": "[ONO-5334]", "values": [{"measurement": "mean half-life", "setting": "[1]", "result": 15, "unit": "h"}, {"measurement": "median time to maximum plasma concentration (Tmax)", "setting": "[1]", "result": 4, "unit": "h"}, {"measurement": "greater suppression of 24-h serum CTX-I AUE, morning than evening", "setting": "serum CTX-I [2]; 150 mg SRT once daily 5 days", "result": 6, "unit": "%"}, {"measurement": "duration of impact on bone resorption", "setting": "serum CTX-I [2]; 150-mg SRT", "result": "≥ 24", "unit": "h"}, {"measurement": "time of lowest serum CTX-I levels postdose", "setting": "serum CTX-I [2]; after morning and evening administration", "result": 8, "unit": "h"}, {"measurement": "plasma ONO-5334 concentration required to produce 60% reduction of serum CTX-I", "setting": "serum CTX-I [2]; day 5, scatter plot of plasma concentration vs serum CTX-I %CFB, both regimens", "result": "≥ 10", "unit": "ng/mL"}, {"measurement": "time over which >60% suppression of CTX-I was sustained", "setting": "serum CTX-I [2]; evening administration", "result": 12, "unit": "h"}, {"measurement": "CTX-I suppression over 24 h", "setting": "serum CTX-I [2]; morning administration, 150 mg SRT for 5 days", "result": "> 60", "unit": "%"}, {"measurement": "time over which >60% suppression of CTX-I was sustained", "setting": "serum CTX-I [2]; morning administration", "result": 24, "unit": "h"}, {"measurement": "greater suppression of 24-h urinary CTX-I/creatinine AUE, morning than evening", "setting": "urinary CTX-I [3]", "result": 7, "unit": "%"}, {"measurement": "effect on cortical and trabecular bone mineral density (BMD)", "setting": "[4]", "result": "significantly improved"}, {"measurement": "effect on bone strength", "setting": "bone strength", "result": "improved bone strength"}, {"measurement": "suppression of serum CTX-I", "setting": "serum CTX-I [5]", "result": "approximately 60%"}, {"measurement": "laboratory safety data, vital signs, electrocardiogram or physical examinations", "setting": "[6]", "result": "no clinically relevant"}, {"measurement": "safety findings", "setting": "[6]", "result": "no safety findings of concern"}, {"measurement": "mean trough plasma concentration", "setting": "[7]", "result": 9.4, "unit": "ng/mL"}]}
{"molecule": "NCCCC(O)(P(=O)(O)O)P(=O)(O)O", "note": "[alendronate]", "values": [{"measurement": "urinary CTX-I reduction", "setting": "urinary CTX-I [8]", "result": 53, "unit": "%"}, {"measurement": "Serum CTX-I decreases", "setting": "serum CTX-I [5]; following 30–36 months of therapy ref 28, 29", "result": "67–70%"}]}
{"molecule": "CCCN1CCN(c2ccc(C(=O)NC3(C(=O)NCC#N)CCCCC3)cc2)CC1", "note": "[balicatib]", "values": [{"measurement": "serum CTX reduction", "setting": "serum CTX-I [5]; 1-year study ref 22", "result": 61, "unit": "%"}]}
{"molecule": "[Ca]", "note": "[elemental calcium, calcium]", "values": [{"measurement": "effect on bone resorption", "setting": "bone resorption markers; 1000 mg at bedtime", "result": "suppressed nighttime increases of bone resorption"}, {"measurement": "effect on bone resorption", "setting": "bone resorption markers; 1000 mg, morning administration", "result": "no effect"}]}
{"molecule": "CC(C)(F)C[C@H](N[C@@H](c1ccc(-c2ccc(S(C)(=O)=O)cc2)cc1)C(F)(F)F)C(=O)NC1(C#N)CC1", "note": "[odanacatib]", "values": [{"measurement": "suppression of serum CTX-I", "setting": "serum CTX-I [5]", "result": "approximately 60%"}, {"measurement": "continuous reductions of serum CTX-I", "setting": "serum CTX-I [5]; postmenopausal women with low BMD, following 5 years of treatment ref 4", "result": 55, "unit": "%"}, {"measurement": "reductions of serum CTX-I", "setting": "serum CTX-I [5]; postmenopausal women with low BMD, once-weekly, most of the first year of treatment ref 25", "result": "> 60", "unit": "%"}, {"measurement": "serum CTX reduction", "setting": "serum CTX-I [5]; single or repeated doses for 3 weeks ref 23, 24", "result": "62–66%"}]}
{"molecule": "calcitonin [oral calcitonin]", "values": [{"measurement": "duration of impact on bone resorption", "setting": "serum CTX-I [9]", "result": "about 12 h"}]}
